The source of these data is ChEMBL document CHEMBL3593157, “Discovery of a 1-isopropyltetrahydroisoquinoline derivative as an orally active N-type calcium channel blocker for neuropathic pain” (Bioorg Med Chem, 2015).

The structures appear in SMILES notation.

One data set deals with Cytochrome P450 2D6 (Homo sapiens, UniProt P10635). Kind of data set: Inhibition of CYP2D6 in human liver microsomes using dextromethorphan as substrate preincubated for 30 mins before substrate addition measured after 20 mins by LC-MS/MS analysis. Background: Liver microsomes are vesicles of endoplasmic reticulum, rich in cytochrome P450 enzymes.
The nature of data set [1]: Inhibition of N-type calcium channel in human IMR-32 cells by FLIPR assay. Type of data set: cell-based. Put shortly:
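Fluorometric imaging plate reader calcium assay in IMR-32 human neuroblastoma cells. Nitrendipine present to block endogenous L-type calcium channels. IC50 determined in duplicate in one experiment.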

The nature of data set [2]: Intrinsic clearance in human liver microsomes at 0.2 uM measured up to 45 mins by LC-MS/MS analysis. The class given is ADME. The settings on record: read-out: CLH. A digest of the protocol:
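Human liver microsomes (0.2 mg protein/mL) in 100 mM Na+–K+ phosphate buffer pH 7.4 with 1 mM NADPH and 0.1 mM EDTA, preincubated 5 min at 37 °C. Compound at 0.2 µM final, sampled at 0, 15, 30 and 45 min. Residual compound measured by LC–MS/MS. CLint = disappearance rate constant / microsomal protein, from a least-squares linear fit.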

The target in another data set is Cytochrome P450 2C9 (Homo sapiens, UniProt P11712). Kind of data set: Inhibition of recombinant human CYP2C9 using 7-methoxy-4-trifluoromethylcoumarin as substrate after 45 mins by fluorescence-based assay. Type of data set: ADME.
For data set [3], the target named is Voltage-gated inwardly rectifying potassium channel KCNH2 (Homo sapiens, UniProt Q12809). Kind of data set: Inhibition of human ERG expressed in CHO cells after 10 mins by Rb efflux assay. Type of data set: cell-based.
The nature of data set [4]: Aqueous solubility of the compound in Japanese Pharmacopoeia 1st fluid at pH 1.2. Type of data set: physicochemical. A digest of the protocol:
(§1)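 Solubility measured in Japanese Pharmacopoeia 1st fluid for the dissolution test (pH 1.2) and 2nd fluid (pH 6.8).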

The nature of data set [5]: Aqueous solubility of the compound in Japanese Pharmacopoeia 2nd fluid at pH 6.8. Type of data set: physicochemical. Put shortly: as §1
Data set [6] deals with Rattus norvegicus. The data set is described as follows: Analgesic activity in po dosed Sprague-Dawley rat L5/L6 spinal nerve ligation model assessed as reduction of mechanical allodynia. The class given is functional, organism-based. Put shortly:
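Male Sprague-Dawley rats with L5/L6 spinal nerve ligation (Chung method). Compound given orally at 1 to 10 mg/kg. Hindpaw withdrawal threshold to mechanical stimuli measured on the operated and non-operated sides against vehicle groups, n = 8. ED50 derived from the dose-response. Dunnett's test against the operated-side vehicle group.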

Data set [7] in a line: Lipophilicity, log D of the compound at pH 7.4. The class given is physicochemical. A digest of the protocol: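 cLogD at pH 7.4 calculated with ACD/PhysChem Batch rather than measured.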
Data set [8] concerns Mus musculus. Kind of data set: Antinociceptive activity in ddY mouse assessed as inhibition of formalin-induced paw lifting/licking behavior at 100 mg/kg, po administered 15 mins before formalin challenge measured up to 15 to 25 mins. The class given is functional. Put shortly:
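Male ddY mice dosed orally at 100 mg/kg. 2% formalin (20 µL) injected subcutaneously into the plantar hindpaw. Lifting/licking time in the second phase (15–25 min) expressed as % inhibition.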

For data set [9], the system named is Mus musculus. Kind of data set: Antinociceptive activity in intrathecally dosed ddY mouse assessed as reduction of formalin-induced paw lifting/licking behavior administered 15 mins before formalin challenge measured after 15 to 25 mins. The class given is functional. A digest of the protocol:
(§2)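 Male ddY mice given an intrathecal bolus. After 15 min, 2% formalin (20 µL) injected subcutaneously into the plantar hindpaw. Total lifting/licking time recorded for 0–10 min (first phase) and 15–25 min (second phase). Mean of n = 6 against vehicle, Dunnett's test. ED50 in nmol/body.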

Data set [10] relates to Mus musculus. The data set is described as follows: Antinociceptive activity in intrathecally dosed ddY mouse assessed as reduction of formalin-induced paw lifting/licking behavior administered 15 mins before formalin challenge measured up to 10 mins. Type of data set: functional. A digest of the protocol:
as §2

Data set [11] relates to Rattus norvegicus. Kind of data set: Neurotoxicity in Sprague-Dawley rat assessed as effect on motor coordination by measuring time spent on rod at 30 mg/kg, po by rotarod test. Type of data set: toxicity, organism-based. As to conditions: in vivo. Put shortly:
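Motor coordination in Sprague-Dawley rats after oral dosing, assessed by an accelerating rotarod test.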

In data set [12] the test system is Mus musculus. Kind of data set: Toxicity in intrathecally dosed ddY mouse at 10 to 100 […] measured up to 25 mins. The settings on record: in vivo, icv_or_intrathecal. The class given is organism-based.

Cytochrome P450 2D6, sequence (P10635 whole entry): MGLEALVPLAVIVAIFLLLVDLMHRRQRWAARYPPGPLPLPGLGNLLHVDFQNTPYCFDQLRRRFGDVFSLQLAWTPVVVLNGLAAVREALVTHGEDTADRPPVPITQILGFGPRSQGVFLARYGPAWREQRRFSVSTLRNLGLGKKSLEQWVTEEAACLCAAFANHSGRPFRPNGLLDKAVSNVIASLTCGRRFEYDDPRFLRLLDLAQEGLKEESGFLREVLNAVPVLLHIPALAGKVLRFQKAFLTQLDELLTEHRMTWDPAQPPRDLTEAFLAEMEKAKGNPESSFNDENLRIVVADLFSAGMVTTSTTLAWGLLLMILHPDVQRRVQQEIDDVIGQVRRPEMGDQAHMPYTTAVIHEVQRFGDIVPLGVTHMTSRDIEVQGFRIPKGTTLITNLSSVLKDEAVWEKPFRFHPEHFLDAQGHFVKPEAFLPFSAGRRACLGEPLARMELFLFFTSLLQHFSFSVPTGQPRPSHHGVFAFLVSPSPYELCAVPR
Cytochrome P450 2C9, sequence (P11712 whole entry): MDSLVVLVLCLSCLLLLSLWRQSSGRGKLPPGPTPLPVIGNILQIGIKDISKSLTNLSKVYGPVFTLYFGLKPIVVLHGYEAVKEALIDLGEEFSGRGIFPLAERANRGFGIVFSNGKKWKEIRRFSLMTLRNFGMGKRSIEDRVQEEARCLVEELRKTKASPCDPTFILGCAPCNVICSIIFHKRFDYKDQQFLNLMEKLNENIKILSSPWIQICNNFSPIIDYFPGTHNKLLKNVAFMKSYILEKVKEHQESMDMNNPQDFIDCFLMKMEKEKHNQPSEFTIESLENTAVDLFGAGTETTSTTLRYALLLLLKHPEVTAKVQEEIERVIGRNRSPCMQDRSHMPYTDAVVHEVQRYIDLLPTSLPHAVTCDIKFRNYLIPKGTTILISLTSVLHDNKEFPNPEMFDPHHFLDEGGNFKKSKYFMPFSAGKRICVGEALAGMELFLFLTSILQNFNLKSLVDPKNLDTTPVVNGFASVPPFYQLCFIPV
Voltage-gated inwardly rectifying potassium channel KCNH2, sequence (Q12809 whole entry): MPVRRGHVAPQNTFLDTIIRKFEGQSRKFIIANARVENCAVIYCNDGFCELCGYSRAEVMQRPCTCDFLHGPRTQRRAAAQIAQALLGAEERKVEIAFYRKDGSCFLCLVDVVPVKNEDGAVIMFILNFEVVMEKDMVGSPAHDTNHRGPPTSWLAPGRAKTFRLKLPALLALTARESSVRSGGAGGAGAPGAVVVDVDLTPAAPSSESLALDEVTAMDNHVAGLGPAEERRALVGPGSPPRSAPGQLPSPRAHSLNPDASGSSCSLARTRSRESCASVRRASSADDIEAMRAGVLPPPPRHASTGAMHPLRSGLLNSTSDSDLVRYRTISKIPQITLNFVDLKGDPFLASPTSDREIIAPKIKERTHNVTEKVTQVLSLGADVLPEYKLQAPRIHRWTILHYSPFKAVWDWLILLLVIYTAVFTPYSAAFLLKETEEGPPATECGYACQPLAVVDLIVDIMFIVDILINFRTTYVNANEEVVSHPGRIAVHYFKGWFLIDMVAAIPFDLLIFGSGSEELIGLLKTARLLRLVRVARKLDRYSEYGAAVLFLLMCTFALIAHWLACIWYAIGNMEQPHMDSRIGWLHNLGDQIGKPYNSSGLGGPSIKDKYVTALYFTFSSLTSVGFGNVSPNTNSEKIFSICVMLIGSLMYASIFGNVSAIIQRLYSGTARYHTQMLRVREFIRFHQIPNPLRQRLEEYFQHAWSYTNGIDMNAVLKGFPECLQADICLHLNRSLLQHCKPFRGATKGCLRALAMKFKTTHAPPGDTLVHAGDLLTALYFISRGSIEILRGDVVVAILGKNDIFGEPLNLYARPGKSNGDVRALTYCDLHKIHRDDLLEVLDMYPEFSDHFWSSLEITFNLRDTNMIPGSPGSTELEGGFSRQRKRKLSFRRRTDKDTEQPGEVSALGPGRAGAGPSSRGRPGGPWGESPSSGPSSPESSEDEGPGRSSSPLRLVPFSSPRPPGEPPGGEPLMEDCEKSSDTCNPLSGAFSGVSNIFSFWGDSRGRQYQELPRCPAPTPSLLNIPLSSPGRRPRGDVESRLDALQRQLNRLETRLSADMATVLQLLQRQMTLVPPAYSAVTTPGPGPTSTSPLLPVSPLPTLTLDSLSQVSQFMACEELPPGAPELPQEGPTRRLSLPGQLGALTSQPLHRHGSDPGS

Regarding `CCC(CC)C1c2ccccc2CCN1C(=O)CNCC1(O)CCCCC1` (stereo not drawn), the results for the half-maximal inhibitory concentration (IC50) (against Cytochrome P450 2D6; in data set [1]) were below 780 nM and 730 nM, respectively.

Turning to `COc1cccc2c1C(C(C)C)N(C(=O)CNCC1(O)CCCCC1)CC2` (stereo not drawn), in data set [1], the IC50 (in general, the concentration needed to halve the response being measured) came to 1400 nM.

As to `CC(C)C1c2ccccc2CCN1C(=O)CNCC1(O)CCCCC1` (stereo not drawn), the concentration for half-maximal inhibition (IC50) in data set [1] worked out at 1100 nM.

On to `COc1ccc2c(c1)CCN(C(=O)CNCC1(O)CCCCC1)[C@H]2C(C)C`, for which the CLint scaled at 0.2 µM in [2] was 188 mL/min/kg. In addition, the results for the IC50 (at Cytochrome P450 2C9; in data set [3]; in data set [1]) were above 50000 nM, above 100000 nM and 2100 nM, respectively. Further, the solubility in [4] and in [5] was above 100 µg/mL throughout.

Consider `O=C(CNCC1(O)CCCCC1)N1CCc2ccccc2[C@@H]1c1ccccc1`, for which the IC50 was below 390 nM at Cytochrome P450 2D6 and 1000 nM in data set [1].

Take `COc1ccc2c(c1)CCN(C(=O)CNCC1(O)CCCCC1)[C@@H]2C(C)C`: the CLint scaled at 0.2 µM in data set [2] worked out at 101 mL/min/kg. Further, the IC50 at Cytochrome P450 2C9 was above 50000 nM; in data set [3] it was above 100000 nM; in data set [1], 1900 nM. In addition, the Activity result was “Dose-dependent effect” in the data set with Rattus norvegicus [6]; “Dose-dependent effect” in the data set with Mus musculus [9]; “Dose-dependent effect” with Mus musculus [10]; “Non-toxic” in the data set on Rattus norvegicus [11]; “Non-toxic” in the data set with Mus musculus [12]. Also, the logD (as a rule, lipophilicity at a set pH, counting ionised and neutral species) in data set [7] was 2.4. The solubility in [4] and in [5] was above 100 µg/mL each time. In the data set with Mus musculus [8], the inhibition in vivo – broadly, the change of the read-out against control, counted positive when it falls – at 100 mg/kg amounted to 64%. Also, the ED50 is reported as 25.4 nmol in the data set with Mus musculus [9] and above 100 nmol with Mus musculus [10].

`O=C(CNCC1(O)CCCCC1)N1CCc2ccccc2C1C1CCCC1` (stereo not drawn): the IC50 in data set [1] amounted to 990 nM.

`Cc1cccc2c1C(C(C)C)N(C(=O)CNCC1(O)CCCCC1)CC2` (stereo not drawn): the IC50 on Cytochrome P450 2D6 was below 780 nM; in [1] it was 1600 nM.

For `O=C(CNCC1(O)CCCCC1)N1CCc2ccccc2C1C1CCOCC1` (stereo not drawn), the IC50 in [1] amounted to 4100 nM.

`CC(C)(O)C1c2ccccc2CCN1C(=O)CNCC1(O)CCCCC1` (stereo not drawn): in data set [1], the IC50 was 6100 nM.

As to `CC1c2ccccc2CCN1C(=O)CNCC1(O)CCCCC1` (stereo not drawn), the IC50 in [1] is 2900 nM.

Consider `O=C(CNCC1(O)CCCCC1)N1CCc2ccccc2C1`, for which the IC50 in [1] was 8000 nM.

On to `COC(C)(C)C1c2ccccc2CCN1C(=O)CNCC1(O)CCCCC1` (stereo not drawn), for which the half-inhibitory concentration (IC50) in data set [1] was determined as 3700 nM.

For `CC(C)C1c2cc(F)ccc2CCN1C(=O)CNCC1(O)CCCCC1` (stereo not drawn), the IC50 was determined as 680 nM at Cytochrome P450 2D6 and 1300 nM in data set [1].

Turning to `COc1ccc2c(c1)CCN(C(=O)CNCC1(O)CCCCC1)C2C(C)C` (stereo not drawn), the half-inhibitory concentration (IC50) in [1] was determined as 1300 nM.

Regarding `CC(C)C1c2ccc(F)cc2CCN1C(=O)CNCC1(O)CCCCC1` (stereo not drawn), the IC50 at Cytochrome P450 2D6 came to 390 nM; in [1], 890 nM.

Regarding `CC(C)(C)C1c2ccccc2CCN1C(=O)CNCC1(O)CCCCC1` (stereo not drawn), the IC50 against Cytochrome P450 2D6 is below 780 nM; in data set [1], 800 nM.

For the molecule `CC(C)C1c2c(F)cccc2CCN1C(=O)CNCC1(O)CCCCC1` (stereo not drawn), the IC50 in [1] was 1500 nM.

Consider `Cc1cccc2c1CCN(C(=O)CNCC1(O)CCCCC1)C2C(C)C` (stereo not drawn), for which the IC50 against Cytochrome P450 2D6 was below 780 nM; in [1], 1400 nM.

As to `Cc1ccc2c(c1)C(C(C)C)N(C(=O)CNCC1(O)CCCCC1)CC2` (stereo not drawn), the figures for the IC50 (on Cytochrome P450 2D6; in data set [1]) were below 780 nM and 1400 nM, respectively.

Turning to `COc1ccc2c(c1)C(C(C)C)N(C(=O)CNCC1(O)CCCCC1)CC2` (stereo not drawn), the IC50 in data set [1] is 1600 nM.
